The results in this text go back to ChEMBL document CHEMBL1250448, “Inhibitor hijacking of Akt activation” (Nat Chem Biol, 2009).

The target in assay [1] is Mitogen-activated protein kinase kinase kinase 9 (Homo sapiens) (UniProt P80192). Briefly: Inhibition of MAP3K9 at 1 uM in presence of 100 uM ATP by Select Screen kinase assay relative to untreated control. In a few lines: (§1)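 Single-concentration profiling at 1 μM against a panel of 220 purified kinases, run as an outsourced SelectScreen kinase profiling service. Activity is expressed as percent inhibition.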

Assay [2] concerns the target Fibroblast growth factor receptor 3 (Homo sapiens) (UniProt P22607). Briefly: Inhibition of FGFR3 at 1 uM in presence of 10 uM ATP by Select Screen kinase assay relative to untreated control. In a few lines: as §1
Assay [3] deals with Serine/threonine-protein kinase 25 (Homo sapiens) (UniProt O00506). Briefly: Inhibition of STK25 at 1 uM in presence of 100 uM ATP by Select Screen kinase assay relative to untreated control. The procedure, abridged:
(§2)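 Commercial SelectScreen profiling panel of 220 purified kinases. Each kinase was tested at a single inhibitor concentration of 1 μM, and activity was expressed as percent inhibition.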

In assay [4] the target is T1, G protein-coupled receptor kinase 3 (Homo sapiens) (UniProt P35626).
T1 sequence (whole entry): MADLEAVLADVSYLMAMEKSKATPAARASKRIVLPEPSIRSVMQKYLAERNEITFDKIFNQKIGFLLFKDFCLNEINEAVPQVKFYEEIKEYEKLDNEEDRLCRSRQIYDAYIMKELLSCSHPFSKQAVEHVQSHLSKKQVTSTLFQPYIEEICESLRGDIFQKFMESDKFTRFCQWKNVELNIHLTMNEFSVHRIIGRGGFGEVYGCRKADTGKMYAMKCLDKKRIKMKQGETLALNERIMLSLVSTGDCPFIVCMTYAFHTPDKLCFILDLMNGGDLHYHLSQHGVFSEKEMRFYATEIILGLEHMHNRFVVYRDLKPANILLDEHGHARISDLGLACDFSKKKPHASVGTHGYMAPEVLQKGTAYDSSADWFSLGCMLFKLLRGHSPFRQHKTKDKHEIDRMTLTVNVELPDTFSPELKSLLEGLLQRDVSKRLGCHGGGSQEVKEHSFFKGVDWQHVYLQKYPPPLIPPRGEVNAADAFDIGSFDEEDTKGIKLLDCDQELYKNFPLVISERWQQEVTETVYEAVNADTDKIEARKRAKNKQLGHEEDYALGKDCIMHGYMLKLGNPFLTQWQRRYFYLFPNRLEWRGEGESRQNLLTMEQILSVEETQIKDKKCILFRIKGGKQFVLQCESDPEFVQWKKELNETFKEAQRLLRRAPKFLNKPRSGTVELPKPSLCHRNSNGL
Briefly: Inhibition of ADRBK2 at 1 uM in presence of 10 uM ATP by Select Screen kinase assay relative to untreated control. In a few lines:
(§3)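 Single-point screen at 1 μM against a panel of 220 purified kinases, run by Invitrogen staff as a SelectScreen profiling service. Read-out is percent inhibition of kinase activity.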

For assay [5], the target named is T2, Rhodopsin kinase GRK7 (Homo sapiens) (UniProt Q8WTQ7).
T2 sequence (whole entry): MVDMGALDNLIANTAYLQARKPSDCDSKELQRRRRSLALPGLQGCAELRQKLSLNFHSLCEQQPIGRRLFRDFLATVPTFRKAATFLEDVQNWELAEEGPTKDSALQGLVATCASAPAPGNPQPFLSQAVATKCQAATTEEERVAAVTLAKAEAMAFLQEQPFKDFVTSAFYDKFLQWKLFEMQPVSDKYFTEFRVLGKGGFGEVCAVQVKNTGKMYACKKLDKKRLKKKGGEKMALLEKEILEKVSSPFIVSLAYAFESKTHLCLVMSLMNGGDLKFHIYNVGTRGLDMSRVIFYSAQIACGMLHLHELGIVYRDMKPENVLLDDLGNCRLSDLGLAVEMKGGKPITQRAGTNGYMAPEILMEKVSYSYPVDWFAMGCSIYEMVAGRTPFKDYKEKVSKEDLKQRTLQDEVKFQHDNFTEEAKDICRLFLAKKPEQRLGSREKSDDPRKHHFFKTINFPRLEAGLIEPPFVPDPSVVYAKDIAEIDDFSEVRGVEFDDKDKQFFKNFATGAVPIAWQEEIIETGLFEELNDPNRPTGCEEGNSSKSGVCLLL
Briefly: Inhibition of GRK7 at 1 uM in presence of 10 uM ATP by Select Screen kinase assay relative to untreated control. The procedure, abridged: as §1

The target in assay [6] is Tyrosine-protein kinase Fes/Fps (Homo sapiens) (UniProt P07332). Briefly: Inhibition of FES at 1 uM in presence of 10 uM ATP by Select Screen kinase assay relative to untreated control. In a few lines: as §3
In assay [7] the test system is Hepatocyte growth factor receptor (Homo sapiens), P08581 [M1250T]. Briefly: Inhibition of MET M1250T mutant at 1 uM in presence of 10 uM ATP by Select Screen kinase assay relative to untreated control. In a few lines: as §1
The target of assay [8] is Hepatocyte growth factor receptor (Homo sapiens) (UniProt P08581). Briefly: Inhibition of MET at 1 uM in presence of 10 uM ATP by Select Screen kinase assay relative to untreated control. In a few lines:
as §1

The target of assay [9] is G protein-coupled receptor kinase 6 (Homo sapiens) (UniProt P43250). Briefly: Inhibition of GRK6 at 1 uM in presence of 10 uM ATP by Select Screen kinase assay relative to untreated control. The procedure, abridged:
as §1

For assay [10], the target named is G protein-coupled receptor kinase 4 (Homo sapiens) (UniProt P32298). Briefly: Inhibition of GRK4 at 1 uM in presence of 10 uM ATP by Select Screen kinase assay relative to untreated control. The procedure, abridged: as §1
Chain of G protein-coupled receptor kinase 4 (Homo sapiens) (P32298 whole entry, looked up, canonical isoform): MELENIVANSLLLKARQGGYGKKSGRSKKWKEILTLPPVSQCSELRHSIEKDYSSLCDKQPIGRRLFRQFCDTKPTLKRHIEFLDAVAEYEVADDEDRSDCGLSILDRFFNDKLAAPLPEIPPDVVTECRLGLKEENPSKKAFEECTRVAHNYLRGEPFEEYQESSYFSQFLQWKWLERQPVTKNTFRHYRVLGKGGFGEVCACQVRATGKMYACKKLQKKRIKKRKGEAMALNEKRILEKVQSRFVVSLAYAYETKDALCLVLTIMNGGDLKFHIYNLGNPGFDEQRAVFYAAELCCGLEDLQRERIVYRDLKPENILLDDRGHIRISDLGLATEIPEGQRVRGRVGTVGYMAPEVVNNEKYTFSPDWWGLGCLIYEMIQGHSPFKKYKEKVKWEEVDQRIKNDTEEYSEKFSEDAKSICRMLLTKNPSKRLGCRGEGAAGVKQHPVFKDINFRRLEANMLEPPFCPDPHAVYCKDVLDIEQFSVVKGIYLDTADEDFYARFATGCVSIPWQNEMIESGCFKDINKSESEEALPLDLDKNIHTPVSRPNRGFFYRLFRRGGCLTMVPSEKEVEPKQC
The target in assay [11] is Phosphorylase b kinase gamma catalytic chain, skeletal muscle/heart isoform (Homo sapiens) (UniProt Q16816). Briefly: Inhibition of PHKG1 at 1 uM in presence of 100 uM ATP by Select Screen kinase assay relative to untreated control. The procedure, abridged:
as §2

The target of assay [12] is Leukocyte tyrosine kinase receptor (Homo sapiens) (UniProt P29376). Briefly: Inhibition of LTK at 1 uM in presence of 10 uM ATP by Select Screen kinase assay relative to untreated control. In a few lines: as §1
Chain of Leukocyte tyrosine kinase receptor (Homo sapiens) (P29376 whole entry): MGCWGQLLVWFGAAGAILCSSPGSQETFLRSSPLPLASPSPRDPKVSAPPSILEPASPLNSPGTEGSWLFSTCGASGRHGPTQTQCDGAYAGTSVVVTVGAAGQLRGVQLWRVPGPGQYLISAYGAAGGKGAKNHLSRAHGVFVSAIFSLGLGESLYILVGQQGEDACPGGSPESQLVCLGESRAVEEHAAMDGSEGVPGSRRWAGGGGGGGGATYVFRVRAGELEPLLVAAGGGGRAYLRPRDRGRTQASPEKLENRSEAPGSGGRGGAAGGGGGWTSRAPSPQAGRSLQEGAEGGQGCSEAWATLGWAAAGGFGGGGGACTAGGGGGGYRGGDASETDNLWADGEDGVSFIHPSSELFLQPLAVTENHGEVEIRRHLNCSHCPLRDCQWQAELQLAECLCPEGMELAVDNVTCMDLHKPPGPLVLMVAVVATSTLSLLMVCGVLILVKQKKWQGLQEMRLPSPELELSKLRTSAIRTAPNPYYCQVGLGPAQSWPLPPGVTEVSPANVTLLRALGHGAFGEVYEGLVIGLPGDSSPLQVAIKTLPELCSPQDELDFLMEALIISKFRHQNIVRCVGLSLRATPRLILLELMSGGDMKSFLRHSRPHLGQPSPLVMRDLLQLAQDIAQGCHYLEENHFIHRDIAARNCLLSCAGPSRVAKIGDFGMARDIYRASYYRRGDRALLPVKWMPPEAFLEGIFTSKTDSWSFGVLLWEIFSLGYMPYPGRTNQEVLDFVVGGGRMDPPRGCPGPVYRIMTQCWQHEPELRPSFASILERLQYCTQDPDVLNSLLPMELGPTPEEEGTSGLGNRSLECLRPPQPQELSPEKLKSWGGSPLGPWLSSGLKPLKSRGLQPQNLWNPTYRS
Assay [13] has as its target BDNF/NT-3 growth factors receptor (Homo sapiens) (UniProt Q16620). Briefly: Inhibition of NTRK2 at 1 uM in presence of 10 uM ATP by Select Screen kinase assay relative to untreated control. The procedure, abridged:
as §2

Assay [14] deals with NT-3 growth factor receptor (Homo sapiens) (UniProt Q16288). Briefly: Inhibition of NTRK3 at 1 uM in presence of 10 uM ATP by Select Screen kinase assay relative to untreated control. In a few lines: as §2
Assay [15] has as its system Serine/threonine-protein kinase B-raf (Homo sapiens), P15056 [V600E]. Briefly: Inhibition of BRAF V599E mutant at 1 uM in presence of 100 uM ATP by Select Screen kinase assay relative to untreated control. In a few lines: as §3
Assay [16] has as its target Tyrosine-protein kinase Fer (Homo sapiens) (UniProt P16591). Briefly: Inhibition of FER at 1 uM in presence of 10 uM ATP by Select Screen kinase assay relative to untreated control. In a few lines:
as §3

The target of assay [17] is Serine/threonine-protein kinase PAK 2 (Homo sapiens) (UniProt Q13177). Briefly: Inhibition of PAK2 at 1 uM in presence of 10 uM ATP by Select Screen kinase assay relative to untreated control. In a few lines:
as §2

SMILES strings stand for the structures.

Chain of G protein-coupled receptor kinase 6 (Homo sapiens) (P43250 whole entry, looked up): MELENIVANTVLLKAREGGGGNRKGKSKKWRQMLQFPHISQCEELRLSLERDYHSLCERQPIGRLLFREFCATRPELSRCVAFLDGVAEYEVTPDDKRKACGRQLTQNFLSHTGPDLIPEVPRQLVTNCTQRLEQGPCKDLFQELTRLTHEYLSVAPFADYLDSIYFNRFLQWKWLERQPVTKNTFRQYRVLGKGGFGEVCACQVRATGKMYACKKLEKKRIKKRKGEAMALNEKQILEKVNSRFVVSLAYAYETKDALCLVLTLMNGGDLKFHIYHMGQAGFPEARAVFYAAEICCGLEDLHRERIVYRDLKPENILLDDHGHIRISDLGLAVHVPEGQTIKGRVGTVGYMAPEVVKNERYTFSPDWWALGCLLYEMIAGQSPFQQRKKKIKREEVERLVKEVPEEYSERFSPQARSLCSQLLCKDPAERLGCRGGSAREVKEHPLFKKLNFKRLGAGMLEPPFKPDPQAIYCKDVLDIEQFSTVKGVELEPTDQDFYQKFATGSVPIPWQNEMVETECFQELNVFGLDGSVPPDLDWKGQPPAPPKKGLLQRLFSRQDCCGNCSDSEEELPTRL
Chain of BDNF/NT-3 growth factors receptor (Homo sapiens) (Q16620 32-822 limits assumed): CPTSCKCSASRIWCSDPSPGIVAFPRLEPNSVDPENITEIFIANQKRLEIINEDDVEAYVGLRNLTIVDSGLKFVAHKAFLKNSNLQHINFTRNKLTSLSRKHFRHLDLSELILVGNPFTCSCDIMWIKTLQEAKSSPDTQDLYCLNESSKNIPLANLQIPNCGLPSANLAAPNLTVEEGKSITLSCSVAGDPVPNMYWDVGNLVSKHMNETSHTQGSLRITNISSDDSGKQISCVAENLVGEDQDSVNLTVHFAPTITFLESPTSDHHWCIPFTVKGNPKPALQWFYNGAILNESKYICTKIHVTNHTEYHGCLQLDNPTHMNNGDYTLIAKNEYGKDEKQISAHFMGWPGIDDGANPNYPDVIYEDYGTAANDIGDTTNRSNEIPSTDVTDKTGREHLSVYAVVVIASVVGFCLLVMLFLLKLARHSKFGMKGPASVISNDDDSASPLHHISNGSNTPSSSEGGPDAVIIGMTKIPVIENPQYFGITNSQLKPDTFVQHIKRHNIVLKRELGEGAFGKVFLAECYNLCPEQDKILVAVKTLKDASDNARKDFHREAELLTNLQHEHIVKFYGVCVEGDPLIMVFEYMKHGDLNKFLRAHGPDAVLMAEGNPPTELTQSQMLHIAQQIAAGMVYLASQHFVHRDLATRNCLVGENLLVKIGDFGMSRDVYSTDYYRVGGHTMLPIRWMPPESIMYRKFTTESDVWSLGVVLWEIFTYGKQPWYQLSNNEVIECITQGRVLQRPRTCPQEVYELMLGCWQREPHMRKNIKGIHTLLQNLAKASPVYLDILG
Chain of Serine/threonine-protein kinase B-raf (Homo sapiens), P15056 [V600E] (P15056 whole entry V600E): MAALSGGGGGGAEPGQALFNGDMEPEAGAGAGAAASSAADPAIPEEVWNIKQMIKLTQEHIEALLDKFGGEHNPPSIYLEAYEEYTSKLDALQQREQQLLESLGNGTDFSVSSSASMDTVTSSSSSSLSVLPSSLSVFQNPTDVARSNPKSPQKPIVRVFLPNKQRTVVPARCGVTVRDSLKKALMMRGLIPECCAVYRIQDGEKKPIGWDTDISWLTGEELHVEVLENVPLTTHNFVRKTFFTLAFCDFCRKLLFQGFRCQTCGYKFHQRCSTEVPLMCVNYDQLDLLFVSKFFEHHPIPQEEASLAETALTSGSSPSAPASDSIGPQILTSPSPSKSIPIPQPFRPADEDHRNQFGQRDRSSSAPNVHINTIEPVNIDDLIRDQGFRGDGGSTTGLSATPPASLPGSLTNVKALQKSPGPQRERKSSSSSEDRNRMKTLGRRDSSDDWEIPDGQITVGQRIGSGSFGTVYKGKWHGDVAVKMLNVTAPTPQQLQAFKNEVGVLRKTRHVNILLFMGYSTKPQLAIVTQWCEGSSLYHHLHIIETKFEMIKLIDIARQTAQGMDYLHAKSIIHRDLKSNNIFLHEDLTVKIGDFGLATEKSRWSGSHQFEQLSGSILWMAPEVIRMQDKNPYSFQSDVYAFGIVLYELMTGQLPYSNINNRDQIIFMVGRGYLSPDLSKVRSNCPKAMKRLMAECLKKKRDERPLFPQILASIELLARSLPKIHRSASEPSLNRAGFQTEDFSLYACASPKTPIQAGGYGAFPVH
Chain of Fibroblast growth factor receptor 3 (Homo sapiens) (P22607 23-806 limits assumed): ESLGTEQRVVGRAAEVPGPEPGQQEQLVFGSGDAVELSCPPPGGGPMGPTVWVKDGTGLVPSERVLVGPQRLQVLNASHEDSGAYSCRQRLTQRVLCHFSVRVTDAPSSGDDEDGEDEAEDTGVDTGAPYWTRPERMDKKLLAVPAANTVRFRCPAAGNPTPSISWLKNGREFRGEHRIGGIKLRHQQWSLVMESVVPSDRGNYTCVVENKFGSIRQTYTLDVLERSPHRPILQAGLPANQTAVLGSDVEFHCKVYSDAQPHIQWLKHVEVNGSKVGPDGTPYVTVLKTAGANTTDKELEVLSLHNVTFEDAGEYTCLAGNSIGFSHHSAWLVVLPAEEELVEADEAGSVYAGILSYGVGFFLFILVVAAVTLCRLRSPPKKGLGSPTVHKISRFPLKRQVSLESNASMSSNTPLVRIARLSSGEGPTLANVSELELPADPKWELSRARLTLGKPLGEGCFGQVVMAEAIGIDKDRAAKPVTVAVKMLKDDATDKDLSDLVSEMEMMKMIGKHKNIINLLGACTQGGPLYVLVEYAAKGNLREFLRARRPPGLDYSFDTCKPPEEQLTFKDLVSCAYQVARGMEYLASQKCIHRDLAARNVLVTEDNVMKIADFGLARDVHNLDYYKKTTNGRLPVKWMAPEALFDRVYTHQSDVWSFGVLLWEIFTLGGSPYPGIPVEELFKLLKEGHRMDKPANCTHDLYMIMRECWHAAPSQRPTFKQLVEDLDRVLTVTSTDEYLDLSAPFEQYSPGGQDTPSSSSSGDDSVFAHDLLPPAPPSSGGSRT
Chain of Serine/threonine-protein kinase PAK 2 (Homo sapiens) (Q13177 whole entry): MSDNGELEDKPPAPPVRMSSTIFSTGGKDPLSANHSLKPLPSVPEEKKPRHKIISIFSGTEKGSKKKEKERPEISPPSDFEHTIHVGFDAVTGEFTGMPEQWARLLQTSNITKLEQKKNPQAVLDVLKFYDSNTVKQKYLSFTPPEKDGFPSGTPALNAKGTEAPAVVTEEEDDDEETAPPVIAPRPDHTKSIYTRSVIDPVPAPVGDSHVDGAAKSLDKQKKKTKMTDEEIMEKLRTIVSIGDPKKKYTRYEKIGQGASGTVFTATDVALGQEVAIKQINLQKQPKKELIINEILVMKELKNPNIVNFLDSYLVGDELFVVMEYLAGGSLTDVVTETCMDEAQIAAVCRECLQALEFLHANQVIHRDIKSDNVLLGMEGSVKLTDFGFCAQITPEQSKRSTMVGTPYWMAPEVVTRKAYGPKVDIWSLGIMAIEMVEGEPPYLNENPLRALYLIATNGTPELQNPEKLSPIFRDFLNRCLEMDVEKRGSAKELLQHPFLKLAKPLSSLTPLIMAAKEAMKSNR

A word on the inhibition: it is the relative decrease from the control value, in per cent. In the case of `O=C(NCCCNc1nc(Nc2cccc(NC(=O)N3CCCC3)c2)ncc1I)c1cccs1`, the inhibition turned out to be 98% in [1]; 43% in assay [2]; 13% in assay [3]; 10% in [4]; 17% in assay [5]; 37% in assay [6]. Further, the inhibition in [7] worked out at 11%; in assay [8] it was 11%; in [9], 2%; in assay [10], 9%; in assay [11] it was 58%; in assay [12] it was 5%. Besides, the inhibition was 74% in assay [13]; 80% in [14]; 52% in assay [15]; 38% in [16]; 5% in assay [17].

For `COc1ccccc1N1CCN(c2ncnc3[nH]nc(Br)c23)CC1`, the inhibition is 22% in assay [1]; 23% in assay [2]; 14% in [3]; 8% in [4]; 34% in assay [5]; 16% in [6]. Moreover, the inhibition in assay [7] is 3%; in [8], 8%; in assay [9], 27%; in assay [10] it was 16%; in [11] it was 6%; in [12], 7%. The inhibition is 11% in assay [13]; 37% in [14]; 9% in assay [15]; 28% in [16]; 9% in assay [17].

As to `Cc1n[nH]c2ccc(-c3cncc(OC[C@@H](N)Cc4c[nH]c5ccccc45)c3)cc12`, the inhibition in [1] was 15%; in [2], -1%; in [3], 102%; in [4], 1%; in assay [5], 102%; in assay [6], 40%. The inhibition stood at 5% in [7]; 12% in assay [8]; 78% in assay [9]; 72% in assay [10]; 76% in [11]; 35% in [12]. Further, the inhibition is 12% in [13]; 28% in assay [14]; 45% in [15]; 14% in assay [16]; 55% in [17].
